# Calls of active or inactive are those of the source. The rule behind the calls is not given here.
# Experiments:
# Plasma [1] = test: Anticoagulant activity in human plasma assessed as partial thromboplastin time at 10 uM (reference value: 59 +/- 2.6 secs); type: functional
# Cavia porcellus [2] = species: Cavia porcellus; test: Inhibition of guinea pig complement-mediated immune lysis of sheep red blood cells at 30 uM after 12 mins
# In short: (§1)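 Inhibitor in Tris/Mg/Ca/NaCl/gelatin buffer was preincubated 15 min at 37° with guinea pig complement (1:100 of 200 CH50/ml). Sheep erythrocytes (10^9/ml) presensitized with rabbit hemolysin (1:800) were added, and tubes incubated 12 min at 37°. Cold citrate-saline stopped lysis. Hemoglobin at 524 nm was converted to % inhibition via a complement standard curve, corrected for inhibitor lysis, in duplicate.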
# Prothrombin (Bos taurus) = Prothrombin (Bos taurus) (UniProt P00735); test: Inhibition of bovine thrombin-mediated blood clotting formation in presence of human fibrinogen
# Glandular kallikrein [3] = target: T1, Glandular kallikrein (Sus scrofa, UniProt P00752); test: Inhibition of porcine pancreatic kallikrein using BANA as substrate after 15 to 180 mins
# T1 sequence (P00752 whole entry): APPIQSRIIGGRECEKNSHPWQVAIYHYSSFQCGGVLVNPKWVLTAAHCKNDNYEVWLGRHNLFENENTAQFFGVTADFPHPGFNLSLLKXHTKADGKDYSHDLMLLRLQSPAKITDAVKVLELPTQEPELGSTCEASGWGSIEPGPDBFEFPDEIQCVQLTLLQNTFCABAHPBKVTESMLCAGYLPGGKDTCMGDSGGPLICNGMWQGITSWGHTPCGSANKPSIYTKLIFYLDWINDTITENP
# In short: (§2)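 Porcine pancreatic kallikrein (635 Frey units/mg) amidase assay, pH 8.1, 37°, 15-180 min. […] Ki came from Dixon plots at two substrate concentrations. Means ± SD, n = 3.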
# [4] = Inhibition of bovine trypsin using BANA as substrate after 15 to 30 mins; design: species or system Bos taurus
# Plasma [5] = test: Anticoagulant activity in human plasma assessed as partial thromboplastin time at 5 uM (reference value: 59 +/- 2.6 secs); type: functional
# Prothrombin [6] = target: T2, Prothrombin (Bos taurus, UniProt P00735); test: Inhibition of amidase activity of bovine thrombin using BANA as substrate after 15 to 40 mins
# Cavia porcellus [7] = species: Cavia porcellus; test: Inhibition of guinea pig complement-mediated immune lysis of sheep red blood cells at 0.1 mM after 12 mins; in short: as §1
# Cavia porcellus [8] = species: Cavia porcellus; test: Inhibition of guinea pig complement-mediated immune lysis of sheep red blood cells at 10 uM after 12 mins; in short: as §1
# Plasma [9] = test: Anticoagulant activity in human plasma assessed as partial thromboplastin time at 0.1 mM (reference value: 59 +/- 2.6 secs); type: functional
# Prothrombin [10] = target: T2, Prothrombin; test: Inhibition of amidase activity of bovine thrombin using BPVANA as substrate after 15 to 40 mins
# Glandular kallikrein [11] = target: T1, Glandular kallikrein; test: Inhibition of porcine pancreatic kallikrein using BPPANA as substrate after 15 to 180 mins; in short: as §2
# Rattus norvegicus = test: Anticoagulant activity in Wistar rat plasma assessed as activation of partial thromboplastin time at 1.9 mg/kg, iv; type: functional, organism-based; design: dose 1.9 mg/kg
# In short: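 Female Wistar rats (about 300 g), anesthetized with sodium pentobarbital 25 mg/kg sc, received inhibitor at 1.9 mg/kg iv. Post-injection plasma was separated by centrifugation. 0.1 ml was mixed with Celite suspension, saline and partial thromboplastin, agitated 3 min at 37°, recalcified with 0.02 M CaCl2, and activated PTT clotting time recorded.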
inhibition (Cavia porcellus [2]) [%],IC50 (Prothrombin (Bos taurus)) [µM],Ki (Glandular kallikrein [3]) [µM],Ki [4] [µM],Ki (Prothrombin [6]) [µM],inhibition (Cavia porcellus [7]) [%],inhibition (Cavia porcellus [8]) [%],Ki (Prothrombin [10]) [µM],Ki (Glandular kallikrein [11]) [µM],Compound,APTT (Plasma [1]) [s],APTT (Plasma [5]) [s],APTT (Plasma [9]) [s],Activity (Rattus norvegicus)
> 50,8,5.2,1.3,1.5,> 50,5.9,–,–,Cl.N=C(N)c1ccc(OCc2c(Cl)c(Cl)c(Cl)c(COc3ccc(C(=N)N)cc3)c2Cl)cc1,76,62,–,–
13.7,6.5,3.4,3.2,4.6,34,0,–,–,Cl.N=C(N)c1cccc(OCc2cccc(COc3cccc(C(=N)N)c3)c2)c1,112,92,714,–
28.5,–,–,–,–,> 50,20.8,–,–,N=C(N)c1ccc(OCCCCCOc2ccc(C(=N)N)cc2Br)c(Br)c1,–,–,–,–
0,–,8.6,2.8,–,0,0,–,–,Cl.N=C(N)c1ccc(COc2cccc3c(OCc4ccc(C(=N)N)cc4)cccc23)cc1,61,60,141,–
–,4,1.76,4.01,1.67,–,–,–,–,Cl.N=C(N)c1cccc(OCc2cccc(-c3cccc(COc4cccc(C(=N)N)c4)c3)c2)c1,93,73,–,–
> 50,30,5.5,3.2,2.4,> 50,11,–,–,Cl.N=C(N)c1cccc(COc2ccc3cc(OCc4cccc(C(=N)N)c4)ccc3c2)c1,72,61,277,–
10.8,–,2.5,1.9,6.6,–,2.9,–,–,Cl.N=C(N)c1ccc(OCc2ccc(COc3ccc(C(=N)N)cc3)c3ccccc23)cc1,71,64,203,–
–,0.73,1.6,1.4,–,–,–,0.57,–,Cl.N=C(N)c1ccc(OCc2cccc(-c3cccc(COc4ccc(C(=N)N)cc4)c3)c2)cc1,83,72,412,–
32.6,–,–,0.67,1.2,> 50,0,–,0.031,Cl.N=C(N)c1ccc(OCc2cccc(COc3ccc(C(=N)N)cc3I)c2)c(I)c1,70,64,369,–
8.9,–,2.2,0.42,–,39,0,–,–,Cl.N=C(N)c1cccc(COc2cccc3c(OCc4cccc(C(=N)N)c4)cccc23)c1,75,65,–,–
10.3,25,6.7,3.5,4.8,24.9,0,–,–,Cl.N=C(N)c1ccc(OCc2cccc(COc3ccc(C(=N)N)cc3)c2)cc1,117,87,–,–
–,–,0.71,1.1,–,–,–,0.16,–,Cl.N=C(N)c1ccc(OCc2ccc(COc3ccc(C(=N)N)cc3Br)cc2)c(Br)c1,110,96,258,–
29.8,1,–,2.3,–,–,0,0.11,0.61,Cl.N=C(N)c1ccc(OCc2ccc(COc3ccc(C(=N)N)cc3I)cc2)c(I)c1,92,80,–,–
> 50,–,3.4,1.2,6.7,–,0,–,–,N=C(N)c1ccc(OCc2c(Cl)c(Cl)c(COc3ccc(C(=N)N)cc3)c(Cl)c2Cl)cc1,–,–,–,–
14,13,5.8,6.1,5,19.1,5.6,–,–,Cl.N=C(N)c1cccc(OCc2ccc(COc3cccc(C(=N)N)c3)cc2)c1,122,80,391,–
37.4,20,2.8,1.8,4.9,> 50,12.8,–,–,Cl.N=C(N)c1ccc(COc2ccc3ccc(OCc4ccc(C(=N)N)cc4)cc3c2)cc1,66,63,–,–
> 50,–,–,–,–,> 50,50,–,–,CC[n+]1c(-c2ccccc2)c2cc(NN=Nc3cccc(C(=N)N)c3)ccc2c2ccc(NN=Nc3cccc(C(=N)N)c3)cc21,–,–,–,–
47,72,5.5,5.9,5.1,–,36.6,–,–,N=C(N)c1cccc(OCc2ccc3cc(COc4cccc(C(=N)N)c4)ccc3c2)c1,–,–,–,–
–,–,9.7,3.2,6,–,–,–,–,N=C(N)c1ccc(COc2ccc3cc(OCc4ccc(C(=N)N)cc4)ccc3c2)cc1,–,–,–,–
> 50,–,–,–,–,–,26.9,–,–,N=C(N)c1ccc(OCCCCCOc2ccc(C(=N)N)cc2I)c(I)c1,–,–,–,–
–,10,2.2,0.25,–,–,–,0.27,–,Cl.N=C(N)c1ccc(OCc2cccc(-c3cccc(COc4ccc(C(=N)N)cc4Br)c3)c2)c(Br)c1,–,62,–,–
26.9,–,–,–,–,19.1,6.3,–,–,N=C(N)c1ccc(OCCCOc2ccc(C(=N)N)cc2Br)c(Br)c1,–,–,–,–
0,17,11.4,1.3,3.4,25.9,0,–,–,Cl.N=C(N)c1ccc(OCc2ccc(COc3ccc(C(=N)N)cc3)cc2)cc1,176,147,725,inactive
15.3,15,1.04,1.8,5.2,> 50,5.6,–,–,Cl.N=C(N)c1ccc(OCc2cc(COc3ccc(C(=N)N)cc3)c3ccccc3c2)cc1,67,62,147,–
